Assays:
[1] = test system: M14; experiment: Growth inhibition of human M14 cells after 48 hrs by SRB assay; format: functional; conditions: M14, 48 h
Method in brief: (§1)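 NCI DTP panel cells grown in RPMI 1640 with 5% FBS and 2 mM L-glutamine, preincubated 24 h, then given five concentrations (10-fold or ½-log dilutions from DMSO stock) for 48 h at 37 °C. Cells fixed with TCA, stained with SRB, absorbance read at 515 nm, with time-zero plates as reference.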

[2] = test system: A549; experiment: Growth inhibition of human A549 cells after 48 hrs by SRB assay; format: functional; conditions: A549, 48 h; method in brief: as §1
[3] = test system: RPMI-8226; experiment: Growth inhibition of human RPMI8226 cells after 48 hrs by SRB assay; format: functional; conditions: RPMI-8226, 48 h; method in brief: as §1
[4] = test system: MDA-MB-435; experiment: Growth inhibition of human MDA-MB-435 cells after 48 hrs by SRB assay; format: functional; conditions: MDA-MB-435, 48 h; method in brief: as §1
[5] = test system: UO-31; experiment: Growth inhibition of human UO31 cells after 48 hrs by SRB assay; format: functional; conditions: UO-31, 48 h
Method in brief: (§2)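 Run by the NCI Developmental Therapeutics Program: cells in RPMI 1640 with 5% FBS and 2 mM L-glutamine, plated at 5000–40,000 cells/well and grown 24 h before dosing. Drug (DMSO stock) given at five concentrations for 48 h at 37 °C, 5% CO2. Adherent cells fixed with cold TCA, stained with 0.4% SRB and read at 515 nm. GI50, TGI and LC50 taken from the time-zero, control and treated absorbances.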

[6] = test system: RXF 393; experiment: Growth inhibition of human RXF393 cells after 48 hrs by SRB assay; format: functional; conditions: RXF 393, 48 h; method in brief: as §1
[7] = test system: PC-3; experiment: Growth inhibition of human PC3 cells after 48 hrs by SRB assay; format: functional; conditions: PC-3, 48 h; method in brief: as §1
[8] = test system: A498; experiment: Growth inhibition of human A498 cells after 48 hrs by SRB assay; format: functional; conditions: A498, 48 h; method in brief: as §1
[9] = test system: UACC-62; experiment: Growth inhibition of human UACC62 cells after 48 hrs by SRB assay; format: functional; conditions: UACC-62, 48 h; method in brief: as §2
[10] = test system: K562; experiment: Antiproliferative activity against human K562 cells at 10 uM after 48 hrs by trypan blue assay; format: functional; conditions: K562, 48 h, read-out: GI
[11] = test system: SNB-75; experiment: Growth inhibition of human SNB75 cells after 48 hrs by SRB assay; format: functional; conditions: SNB-75, 48 h; method in brief: as §2
[12] = test system: SK-MEL-5; experiment: Growth inhibition of human SK-MEL-5 cells after 48 hrs by SRB assay; format: functional; conditions: SK-MEL-5, 48 h; method in brief: as §2
[13] = test system: SNB-19; experiment: Growth inhibition of human SNB19 cells after 48 hrs by SRB assay; format: functional; conditions: SNB-19, 48 h; method in brief: as §2
[14] = test system: U-251; experiment: Growth inhibition of human U251 cells after 48 hrs by SRB assay; format: functional; conditions: U-251, 48 h; method in brief: as §2
[15] = test system: K562; experiment: Growth inhibition of human K562 cells after 48 hrs by trypan blue assay; format: functional, cell-based; conditions: K562, 48 h
[16] = test system: COLO 205; experiment: Growth inhibition of human COLO205 cells after 48 hrs by SRB assay; format: functional; conditions: COLO 205, 48 h; method in brief: as §1
[17] = test system: NCI-H23; experiment: Growth inhibition of human NCI-H23 cells after 48 hrs by SRB assay; format: functional; conditions: NCI-H23, 48 h; method in brief: as §1
[18] = test system: OVCAR-3; experiment: Growth inhibition of human OVCAR3 cells after 48 hrs by SRB assay; format: functional; conditions: OVCAR-3, 48 h; method in brief: as §1
[19] = test system: CCRF-CEM; experiment: Growth inhibition of human CCRF-CEM cells after 48 hrs by SRB assay; format: functional; method in brief: as §1
[20] = test system: SF-268; experiment: Growth inhibition of human SF268 cells after 48 hrs by SRB assay; format: functional; conditions: SF-268, 48 h; method in brief: as §1
[21] = test system: ACHN; experiment: Growth inhibition of human ACHN cells after 48 hrs by SRB assay; format: functional; method in brief: as §1
[22] = test system: NCI/ADR-RES; experiment: Growth inhibition of human NCI/ADR-RES cells after 48 hrs by SRB assay; format: functional; method in brief: as §1
[23] = test system: NCI-H460; experiment: Growth inhibition of human NCI-H460 cells after 48 hrs by SRB assay; format: functional; conditions: NCI-H460, 48 h; method in brief: as §1
[24] = test system: SN12C; experiment: Growth inhibition of human SN12C cells after 48 hrs by SRB assay; format: functional; method in brief: as §2
[25] = test system: HCT-116; experiment: Growth inhibition of human HCT116 cells after 48 hrs by SRB assay; format: functional; conditions: HCT-116, 48 h; method in brief: as §1
[26] = test system: NCI-H226; experiment: Growth inhibition of human NCI-H226 cells after 48 hrs by SRB assay; format: functional; conditions: NCI-H226, 48 h; method in brief: as §1
[27] = test system: BT-549; experiment: Growth inhibition of human BT549 cells after 48 hrs by SRB assay; format: functional; conditions: BT-549, 48 h; method in brief: as §1
[28] = test system: LOX IMVI; experiment: Growth inhibition of human LOXIMVI cells after 48 hrs by SRB assay; format: functional; method in brief: as §1
[29] = test system: MDA-MB-468; experiment: Growth inhibition of human MDA-MB-468 cells after 48 hrs by SRB assay; format: functional; conditions: MDA-MB-468, 48 h; method in brief: as §1
[30] = test system: T47D; experiment: Growth inhibition of human T47D cells after 48 hrs by SRB assay; format: functional; method in brief: as §2
[31] = test system: K562; experiment: Growth inhibition of human K562 cells after 48 hrs by SRB assay; format: functional; conditions: K562, 48 h; method in brief: as §1
[32] = test system: MCF7; experiment: Growth inhibition of human MCF7 cells after 48 hrs by SRB assay; format: functional; conditions: MCF7, 48 h; method in brief: as §1
[33] = test system: HCT-15; experiment: Growth inhibition of human HCT15 cells after 48 hrs by SRB assay; format: functional; conditions: HCT-15, 48 h; method in brief: as §1
[34] = test system: HOP-62; experiment: Growth inhibition of human HOP62 cells after 48 hrs by SRB assay; format: functional; conditions: HOP-62, 48 h; method in brief: as §1
[35] = Growth inhibition of human Hs 578T cells after 48 hrs by SRB assay; format: functional; method in brief: as §1
[36] = test system: SK-MEL-28; experiment: Growth inhibition of human SK-MEL-28 cells after 48 hrs by SRB assay; format: functional; conditions: SK-MEL-28, 48 h; method in brief: as §2
[37] = test system: Malme-3M; experiment: Growth inhibition of human MALME-3M cells after 48 hrs by SRB assay; format: functional; method in brief: as §1
[38] = test system: SK-OV-3; experiment: Growth inhibition of human SKOV3 cells after 48 hrs by SRB assay; format: functional; conditions: SK-OV-3, 48 h; method in brief: as §2
[39] = test system: OVCAR-5; experiment: Growth inhibition of human OVCAR5 cells after 48 hrs by SRB assay; format: functional; conditions: OVCAR-5, 48 h; method in brief: as §1
[40] = test system: SF-295; experiment: Growth inhibition of human SF295 cells after 48 hrs by SRB assay; format: functional; conditions: SF-295, 48 h; method in brief: as §1
[41] = test system: HT-29; experiment: Growth inhibition of human HT-29 cells after 48 hrs by SRB assay; format: functional; conditions: HT-29, 48 h; method in brief: as §1
[42] = test system: 786-0; experiment: Growth inhibition of human 786-0 cells after 48 hrs by SRB assay; format: functional; conditions: 786-0, 48 h; method in brief: as §1
[43] = test system: TK-10; experiment: Growth inhibition of human TK10 cells after 48 hrs by SRB assay; format: functional; conditions: TK-10, 48 h; method in brief: as §2
[44] = test system: EKVX; experiment: Growth inhibition of human EKVX cells after 48 hrs by SRB assay; format: functional; method in brief: as §1
[45] = test system: SW-620; experiment: Growth inhibition of human SW620 cells after 48 hrs by SRB assay; format: functional; conditions: SW-620, 48 h; method in brief: as §2
[46] = test system: MDA-MB-231; experiment: Growth inhibition of human MDA-MB-231 cells after 48 hrs by SRB assay; format: functional; conditions: MDA-MB-231, 48 h; method in brief: as §1
[47] = test system: HOP-92; experiment: Growth inhibition of human HOP92 cells after 48 hrs by SRB assay; format: functional; conditions: HOP-92, 48 h; method in brief: as §1
[48] = test system: KM12; experiment: Growth inhibition of human KM12 cells after 48 hrs by SRB assay; format: functional; conditions: KM12, 48 h; method in brief: as §1
[49] = test system: HL-60; experiment: Growth inhibition of human HL60 cells after 48 hrs by SRB assay; format: functional; conditions: HL-60, 48 h; method in brief: as §1
[50] = test system: MOLT-4; experiment: Growth inhibition of human MOLT4 cells after 48 hrs by SRB assay; format: functional; conditions: MOLT-4, 48 h; method in brief: as §1
[51] = test system: DU-145; experiment: Growth inhibition of human DU145 cells after 48 hrs by SRB assay; format: functional; conditions: DU-145, 48 h; method in brief: as §1
[52] = test system: SF-539; experiment: Growth inhibition of human SF539 cells after 48 hrs by SRB assay; format: functional; conditions: SF-539, 48 h; method in brief: as §1
[53] = test system: CAKI-1; experiment: Growth inhibition of human Caki1 cells after 48 hrs by SRB assay; format: functional; conditions: CAKI-1, 48 h; method in brief: as §1

GI50 [2]: 1.02 µM
GI50 [3]: 1.03 µM
GI50 [4]: 0.231 µM
GI50 [7]: 0.684 µM
GI50 [12]: 0.435 µM
GI50 [14]: 0.887 µM
IC50 [15]: 5 µM
GI50 [16]: 0.917 µM
GI50 [17]: 1.09 µM
GI50 [18]: 0.349 µM
GI50 [19]: 0.429 µM
GI50 [21]: 3.36 µM
GI50 [23]: 0.662 µM
GI50 [25]: 0.663 µM
GI50 [26]: 2.61 µM
GI50 [27]: 1.41 µM
GI50 [29]: 0.279 µM
GI50 [30]: 1.57 µM
GI50 [31]: 0.415 µM
GI50 [32]: 0.569 µM
GI50 [33]: 1.04 µM
GI50 [36]: 0.839 µM
GI50 [38]: 1.41 µM
GI50 [39]: 2.92 µM
GI50 [41]: 0.527 µM
GI50 [42]: 1.76 µM
GI50 [45]: 0.705 µM
GI50 [46]: 2.19 µM
GI50 [49]: 0.346 µM
GI50 [50]: 1.86 µM
GI50 [51]: 0.935 µM
SMILES: NC(=O)c1cc(Br)ccc1NC(=O)/C=C/c1ccccc1
GI50 [1]: 0.482 µM
GI50 [5]: 1.85 µM
GI50 [6]: 0.444 µM
GI50 [8]: 1.7 µM
GI50 [9]: 0.782 µM
inhibition of growth at 10 µM [10]: 62.4%
GI50 [11]: 2.07 µM
GI50 [13]: 2 µM
GI50 [20]: 1.83 µM
GI50 [22]: 0.4 µM
GI50 [24]: 2.96 µM
GI50 [28]: 3.27 µM
GI50 [34]: 1.51 µM
GI50 [35]: 0.624 µM
GI50 [37]: 1.21 µM
GI50 [40]: 0.625 µM
GI50 [43]: 2.67 µM
GI50 [44]: 2.41 µM
GI50 [47]: 1.96 µM
GI50 [48]: 0.739 µM
GI50 [52]: 0.819 µM
GI50 [53]: 1.34 µM

Source: ChEMBL document CHEMBL1795311, “Synthesis, antiproliferative activity, and mechanism of action of a series of 2-{[(2E)-3-phenylprop-2-enoyl]amino}benzamides” (Eur J Med Chem, 2011)
